This note sets out measurements from ChEMBL document CHEMBL4513216, “Probing the Open Global Health Chemical Diversity Library for Multistage-Active Starting Points for Next-Generation Antimalarials” (ACS Infect Dis, 2020).

The data set is described as follows: Toxicity liver stage against HepG2, at 10uM. Format: cell-based. More on the design: test concentration 10 uM, cell line HepG2-A16-CD81EGFP. To be noted: human, HepG2-A16-CD81EGFP cells; read-out: INHIBITION
The essentials: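 Uninfected HepG2-A16-CD81EGFP cells, 3 × 10^3 per well, 1536-well, plated on prespotted compound at 10 μM final, parasite-free screening media added to match infected plates; puromycin 10 μM positive, DMSO 0.5% negative; run in parallel with 48 h PbLuc assay at 37 °C, 5% CO2; viability by CellTiter-Glo luminescence, normalized to controls.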

On to `Cc1noc(CN(Cc2cccc(C#N)c2)Cc2ccco2)n1`, for which the cytotoxicity at 10 µM was 0.554%.

For `COc1cccc(NC(=O)CN(C(C)C)C2CC2)c1`, the cytotoxicity at 10 µM is -2.83%.

Regarding `Cc1ccccc1Cc1nc(CSc2nnc(N)n2C)no1`, the cytotoxicity at 10 µM worked out at 5.26%.

`CN(Cc1ccc(C(=O)NCC2COCCO2)c(=O)[nH]1)CC(C)(C)C` (centres undefined): the cytotoxicity at 10 µM is 3.21%.

On to `Cc1cn2nc(Sc3nnnn3C)sc2n1`, for which the cytotoxicity at 10 µM stood at 17.3%.

In the case of `COCc1nccc(C2CCCN(Cc3cccc(F)c3)C2)n1` (centres undefined), the cytotoxicity at 10 µM is 0.769%.

As for `CCc1nnc2n1CCN(C(=O)c1ccc3c(c1)NC(=O)CO3)C2`, the cytotoxicity at 10 µM was 1.24%.

On to `COc1ccc(CN2C[C@@H](CN(C)CCO)[C@@H](CO)C2)cc1Cl`, for which the cytotoxicity at 10 µM was -5.88%.

In the case of `COc1ccc(NCC2(O)CCNCC2)cc1OC`, the cytotoxicity at 10 µM was 6.2%.

`CS(=O)(=O)c1ccccc1-n1cc(NC(=O)CC2C=CCC2)cn1` (centres undefined): the cytotoxicity at 10 µM worked out at 1.78%.

For `CCOc1cccc2c1OCC(C(=O)NS(=O)(=O)c1ccc(C)s1)=C2`, the cytotoxicity at 10 µM was -9.02%.

Consider `CCC(C)(C)NC(=O)CN(Cc1cccc(O)c1)C1CCC(O)CC1` (centres undefined), for which the cytotoxicity at 10 µM is -2.22%.

On to `CN(C)CCO[C@H]1CN(Cc2cccc(C#N)c2)[C@@H]2COC[C@H]12`, for which the cytotoxicity at 10 µM was -12.7%.

As for `Cc1cc(C)c(S(N)(=O)=O)cc1C(=O)NCCN1CCC(C)CC1`, the cytotoxicity at 10 µM was -0.77%.

`CCC(=O)N1CCC(Oc2ccc(C(=O)NCCN(C)C)cc2Cl)CC1`: the cytotoxicity at 10 µM was 4.12%.

Turning to `CC(NCc1cnc(N2CCOCC2)s1)c1ccc(Cl)s1` (centres undefined), the cytotoxicity at 10 µM is -9.02%.

Regarding `CCn1ccnc1CN1CCCN(C(=O)c2cc[nH]n2)CC1`, the cytotoxicity at 10 µM was -8.04%.

Take `CC1(C)[C@H](Cc2cc(CN3CCOCC3)on2)C[C@@H]1NC(=O)C1CCC1`: the cytotoxicity at 10 µM was -6.67%.

For `COc1ccc(COCC(=O)N2CCC(c3nncn3C)CC2)cc1`, the cytotoxicity at 10 µM worked out at 4.9%.

Take `CCc1nc(CC(=O)N2CCCC2Cn2cccn2)cs1` (centres undefined): the cytotoxicity at 10 µM is -2.6%.

As for `CSCc1cc(C(=O)NC2(C#N)CC2)ccc1F`, the cytotoxicity at 10 µM is -10.5%.

With `Cc1noc(C)c1CN1CCc2ncnc(-c3ccccc3)c2CC1`, the cytotoxicity at 10 µM is -89.9%.

Take `CCNC(=O)C1CCCN(Cn2nc(C(C)(C)C)ccc2=O)C1` (centres undefined): the cytotoxicity at 10 µM was determined as 10.1%.

As to `Cc1cc(-c2cnc(N3CCNC(=O)C3)nc2-c2ccc(C)o2)on1`, the cytotoxicity at 10 µM is -5.77%.

As for `Cc1cc(C)n(CC2CCCN2CCCS(=O)(=O)N(C)C)n1` (centres undefined), the cytotoxicity at 10 µM was -13.2%.

In the case of `CN(C)CC1(O)CCN(S(=O)(=O)c2ccc(Cl)cc2)C1` (centres undefined), the cytotoxicity at 10 µM is -13.9%.

Consider `CCN1CCC(N2CCN(c3cc(-c4nc(C)no4)ccn3)CC2)CC1`, for which the cytotoxicity at 10 µM was -3.79%.

As for `CC(C)(Oc1ccc2c(c1)CCCC2=O)C(=O)NCc1ccco1`, the cytotoxicity at 10 µM was -2.74%.

Turning to `Cc1cc(CN2CCC3(CC2)C(=O)NCCN3CC2CC2)oc1C`, the cytotoxicity at 10 µM is -67.5%.

Regarding `NC1CCC(NC(=O)c2ccc3nc(-c4ccc(F)cc4)cn3c2)CC1` (centres undefined), the cytotoxicity at 10 µM is -17.7%.

Take `CCC(Nc1nc(CCN)nc2ccccc12)c1cc(C)ccn1` (centres undefined): the cytotoxicity at 10 µM was -12.9%.

For the compound `O=c1[nH]c(-c2ccccc2F)nc2c1CCNC2`, the cytotoxicity at 10 µM is -2.72%.

For the compound `c1cc(-c2nnc(C3(c4ccc5c(c4)OCO5)CCOCC3)o2)ccn1`, the cytotoxicity at 10 µM was -0.973%.

On to `CCCc1cc(N2CCC(Cc3cccc(C(N)=O)c3)C2)nc(C)n1` (centres undefined), for which the cytotoxicity at 10 µM is -1.62%.

With `CCC1=N[C@@]2(CC[C@@H]3CN(C(=O)NCC(C)C)C[C@@H]32)C(=O)N1CC1CC1`, the cytotoxicity at 10 µM turned out to be 9.61%.

For `CCC1CCCCN1C(=O)Cn1nc(-c2ccc(C)o2)cc(N)c1=O` (centres undefined), the cytotoxicity at 10 µM is 3.27%.

Turning to `COc1ccc(C)cc1CC(=O)N1CCN(CC(C)O)CC1` (centres undefined), the cytotoxicity at 10 µM is -8.65%.

`O=c1nc(CNc2ccccc2)[nH]n1Cc1ccccc1`: the cytotoxicity at 10 µM was found to be 4.13%.

On to `COc1ccc(-n2nnc(C(=O)O)c2-c2ccccn2)cc1`, for which the cytotoxicity at 10 µM turned out to be 13.7%.
